The source made the active and inactive calls. No cut-off for these calls is given here.
Columns and labels:
[1] = test system: A375.X1; test: Antitumor activity against human A375.X1 cells xenografted in mouse assessed as reduction in ERK phosphorylation at 1 to 10 mg/kg, po by Western blot analysis; assay type: functional, organism-based; conditions: dose 1-10 mg/kg, time 74-96 hrs, TDE = time-dependent effect
Summary of the method: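 A375.X1 xenograft mice were dosed orally at 1, 3, 5 or 10 mg/kg once daily for 3 days. Tumors were collected 2, 8 and 24 h after the last dose, pulverized frozen and resolved by 4–12% SDS-PAGE. p-ERK1/2 and t-ERK1/2 were measured by Western blot and quantified by band intensity, relative to vehicle-treated mice (0 h).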

[2] = test system: 888-mel; test: Upregulation of Bim level in human 888-mel cells incubated for 24 hrs by immunoblotting analysis; assay type: functional, cell-based
[3] = test system: NCI-H69; test: Antitumor activity against human NCI-H69 cells harboring RBI E748/PK3CA G106_R108/TP53 E171 mutant xenografted in mouse assessed as tumor growth inhibition at 5 mg/kg, po; assay type: functional; conditions: read-out: TGI
Summary of the method: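 Human tumor xenografts in mice were dosed orally at the indicated mg/kg. Tumor volume was measured with calipers as (L×W×W)/2. %TGI = 100 × [1 − (AUC treatment/d)/(AUC vehicle/d)], using the area under the fitted tumor-growth curve per day for each dose group relative to vehicle.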

[4] = test system: 888-mel; test: Induction of apoptosis in human 888-mel cells assessed as increase in cleaved PARP level preincubated with compound for 24 hrs followed by compound washout and measured after 2 hrs in presence of 4-(2-(1H-indazol-4-yl)-6-((4-(methylsulfonyl)piperazin-1-yl)methyl)thieno[3,2-d]pyrimidin-4-yl)morpholine by immunoblotting analysis; assay type: functional, cell-based
Summary of the method: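 The medium was then exchanged to remove compound. Lysates were prepared 2 and 24 h after washout and immunoblotted for cleaved PARP, p-AKT and p-ERK using HRP secondary antibody and ECL.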

[5] = Inhibition of AMPK (unknown origin); parameters: species or system Homo sapiens
[6] = target: Mitogen-activated protein kinase 8 (Homo sapiens, UniProt P45983); test: Inhibition of JNK1 (unknown origin)
[7] = test system: A2058; test: Antitumor activity against human A2058 cells harboring BRAF V600E/PTEN deletion mutant xenografted in mouse assessed as increase in BimL level at 15 mg/kg, po administered every third day for 21 days and measured after 8 hrs post dose by Western blot analysis; assay type: functional, organism-based; conditions: time 512.0 hrs
[8] = target: Phosphatidylinositol 4,5-bisphosphate 3-kinase catalytic subunit beta isoform (Homo sapiens, UniProt P42338); test: Inhibition of PI3Kbeta (unknown origin)
[9] = target: Receptor-type tyrosine-protein kinase FLT3 (Homo sapiens, UniProt P36888); test: Inhibition of Flt3 (unknown origin)
[10] = target: Tyrosine-protein kinase Lck (Homo sapiens, UniProt P06239); test: Inhibition of Lck (unknown origin)
[11] = target: Vascular endothelial growth factor receptor 2 (Homo sapiens, UniProt P35968); test: Inhibition of KDR (unknown origin)
[12] = target: Phosphatidylinositol 4,5-bisphosphate 3-kinase catalytic subunit alpha isoform (Homo sapiens, UniProt P42336); test: Inhibition of PI3Kalpha (unknown origin)
[13] = test system: CWR22R; test: Antitumor activity against human 22Rv1 cells harboring PIK3CA Q546R/TP53 Q331R mutant xenografted in mouse assessed as tumor growth inhibition at 5 mg/kg, po; assay type: functional; conditions: read-out: TGI
[14] = target: Tyrosine-protein kinase ABL1 (Homo sapiens, UniProt P00519); test: Inhibition of Abl (unknown origin)
[15] = test system: A-375; test: Antitumor activity against human A-375 cells harboring BRAF V600E/CDKN2A E61 mutant xenografted in mouse assessed as tumor growth inhibition at 10 mg/kg, po; assay type: functional; conditions: A-375, read-out: TGI
Summary of the method: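 Mice carrying human tumor xenografts dosed orally once daily for 21 consecutive days. Tumor volume measured by calipers as (L×W×W)/2. %TGI = 100×[1 − AUC(treatment/day)/AUC(vehicle/day)], using the area under the fitted growth curve relative to vehicle.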

[16] = test system: A2058; test: Antitumor activity against human A2058 cells xenografted in mouse assessed as effect on S6 phosphorylation at 5 mg/kg, po administered daily for 4 days and measured after 8 hrs; assay type: functional, organism-based; conditions: time 104.0 hrs
[17] = target: Dual specificity tyrosine-phosphorylation-regulated kinase 2 (Homo sapiens, UniProt Q92630); test: Inhibition of DYRK2 (unknown origin)
[18] = target: Serine/threonine-protein kinase Chk2 (Homo sapiens, UniProt O96017); test: Inhibition of CHK2 (unknown origin)
[19] = target: Tyrosine-protein kinase Fes/Fps (Homo sapiens, UniProt P07332); test: Inhibition of Fes (unknown origin)
[20] = target: ALK tyrosine kinase receptor (Homo sapiens, UniProt Q9UM73); test: Inhibition of ALK (unknown origin)
[21] = target: Interleukin-1 receptor-associated kinase 1 (Homo sapiens, UniProt P51617); test: Inhibition of IRAK1 (unknown origin)
[22] = target: Protein kinase C alpha type (Homo sapiens, UniProt P17252); test: Inhibition of PKC alpha (unknown origin)
[23] = test system: LoVo; test: Antitumor activity against human LoVo cells harboring KRAS G13D/CDKN2A P48L/FBXW7 R505C/MSH2/SMO G16_L17insLL/A324T/NF1 R1276Q/Y1607fs17/APC1114 mutant xenografted in mouse assessed as tumor growth inhibition at 5 mg/kg, po; assay type: functional; conditions: read-out: TGI
Summary of the method: (§1)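 Single-agent dose ranging in human tumor xenograft mice at 2.5, 5 or 10 mg/kg oral. Tumor volume was measured by caliper as (L×W×W)/2. %TGI = 100×[1 − AUC(treatment/d)/AUC(vehicle/d)] from the fitted growth curve per dose group, relative to vehicle.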

[24] = test system: 888-mel; test: Inhibition of S6 phosphorylation in human 888-mel cells incubated for 24 hrs in presence of 4-(2-(1H-indazol-4-yl)-6-((4-(methylsulfonyl)piperazin-1-yl)methyl)thieno[3,2-d]pyrimidin-4-yl)morpholine by immunoblotting analysis; assay type: cell-based
[25] = test system: 888-mel; test: Upregulation of Bim level in human 888-mel cells preincubated with compound for 24 hrs followed by compound washout and measured after 2 hrs by immunoblotting analysis; assay type: functional, cell-based
[26] = test system: KP-4; test: Antitumor activity against human KP-4 cells harboring KRAS G12D mutant xenografted in mouse assessed as tumor growth inhibition at 5 mg/kg, po; assay type: functional; conditions: read-out: TGI; summary of the method: as §1
[27] = target: Dual specificity mitogen-activated protein kinase kinase 6 (Homo sapiens, UniProt P52564); test: Inhibition of MKK6 (unknown origin)
[28] = test system: A-427; test: Antitumor activity against human A-427 cells harboring […]/LKB1 CDKN2A CTNNB1 T41A SMARCA4 mutant xenografted in mouse assessed as tumor growth inhibition at 5 mg/kg, po; assay type: functional; conditions: A-427, read-out: TGI
[29] = test system: HCT-116; test: Antitumor activity against human HCT-116 cells harboring KRAS G13D/PIK3CA […]/CTNNB1 S45del/CDKN2A G23fs mutant xenografted in mouse assessed as tumor growth inhibition at 2.5 mg/kg, po; assay type: functional; conditions: read-out: TGI; summary of the method: as §1
[30] = target: Ephrin type-A receptor 2 (Homo sapiens, UniProt P29317); test: Inhibition of EphA2 (unknown origin)
[31] = target: Cyclin-dependent kinase 2/cyclin E1 (Homo sapiens, UniProt P24941); test: Inhibition of CDK2/cyclinE (unknown origin); assay type: protein-complex assay
[32] = target: Tyrosine-protein kinase Lyn (Homo sapiens, UniProt P07948); test: Inhibition of Lyn (unknown origin)

Phosphatidylinositol 4,5-bisphosphate 3-kinase catalytic subunit alpha isoform, sequence (P42336 whole entry, canonical isoform): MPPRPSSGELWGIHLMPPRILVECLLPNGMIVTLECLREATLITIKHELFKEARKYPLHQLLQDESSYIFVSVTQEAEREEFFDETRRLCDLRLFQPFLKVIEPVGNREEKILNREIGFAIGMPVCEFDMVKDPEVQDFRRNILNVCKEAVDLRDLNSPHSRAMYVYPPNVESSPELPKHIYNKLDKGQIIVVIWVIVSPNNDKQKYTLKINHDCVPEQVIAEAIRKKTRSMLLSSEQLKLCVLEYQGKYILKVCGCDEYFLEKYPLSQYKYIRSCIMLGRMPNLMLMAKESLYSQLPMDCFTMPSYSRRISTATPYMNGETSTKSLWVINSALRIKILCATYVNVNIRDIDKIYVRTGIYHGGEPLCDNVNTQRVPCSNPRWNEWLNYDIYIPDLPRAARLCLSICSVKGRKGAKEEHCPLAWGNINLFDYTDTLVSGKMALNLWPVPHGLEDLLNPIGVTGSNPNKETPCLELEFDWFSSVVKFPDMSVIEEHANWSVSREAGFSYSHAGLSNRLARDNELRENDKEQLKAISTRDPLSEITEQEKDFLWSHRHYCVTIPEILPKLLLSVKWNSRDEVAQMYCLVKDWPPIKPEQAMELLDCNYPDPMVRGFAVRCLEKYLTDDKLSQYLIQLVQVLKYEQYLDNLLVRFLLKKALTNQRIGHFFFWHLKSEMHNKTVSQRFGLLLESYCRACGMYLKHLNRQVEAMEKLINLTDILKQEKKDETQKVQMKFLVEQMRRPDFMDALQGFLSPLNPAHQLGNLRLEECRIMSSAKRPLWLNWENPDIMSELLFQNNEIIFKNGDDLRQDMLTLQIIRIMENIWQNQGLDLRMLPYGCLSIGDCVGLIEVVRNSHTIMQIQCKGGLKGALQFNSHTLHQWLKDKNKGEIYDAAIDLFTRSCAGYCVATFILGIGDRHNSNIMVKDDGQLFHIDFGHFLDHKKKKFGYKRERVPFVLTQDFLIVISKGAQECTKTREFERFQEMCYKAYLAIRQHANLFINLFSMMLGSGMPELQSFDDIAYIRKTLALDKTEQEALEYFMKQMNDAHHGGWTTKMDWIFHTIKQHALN
Mitogen-activated protein kinase 8, sequence (P45983 whole entry): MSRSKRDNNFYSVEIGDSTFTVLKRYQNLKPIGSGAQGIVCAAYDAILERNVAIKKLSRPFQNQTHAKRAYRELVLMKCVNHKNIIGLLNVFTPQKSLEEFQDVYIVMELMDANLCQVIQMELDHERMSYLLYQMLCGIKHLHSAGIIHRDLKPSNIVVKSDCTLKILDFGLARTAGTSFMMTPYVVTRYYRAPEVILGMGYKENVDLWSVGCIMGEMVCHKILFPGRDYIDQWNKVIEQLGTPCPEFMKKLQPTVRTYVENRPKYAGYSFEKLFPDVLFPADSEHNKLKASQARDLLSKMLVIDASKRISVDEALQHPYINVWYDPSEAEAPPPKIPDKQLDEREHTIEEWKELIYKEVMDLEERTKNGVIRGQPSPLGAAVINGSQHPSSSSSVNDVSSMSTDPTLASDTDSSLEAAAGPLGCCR
Ephrin type-A receptor 2, sequence (P29317 whole entry): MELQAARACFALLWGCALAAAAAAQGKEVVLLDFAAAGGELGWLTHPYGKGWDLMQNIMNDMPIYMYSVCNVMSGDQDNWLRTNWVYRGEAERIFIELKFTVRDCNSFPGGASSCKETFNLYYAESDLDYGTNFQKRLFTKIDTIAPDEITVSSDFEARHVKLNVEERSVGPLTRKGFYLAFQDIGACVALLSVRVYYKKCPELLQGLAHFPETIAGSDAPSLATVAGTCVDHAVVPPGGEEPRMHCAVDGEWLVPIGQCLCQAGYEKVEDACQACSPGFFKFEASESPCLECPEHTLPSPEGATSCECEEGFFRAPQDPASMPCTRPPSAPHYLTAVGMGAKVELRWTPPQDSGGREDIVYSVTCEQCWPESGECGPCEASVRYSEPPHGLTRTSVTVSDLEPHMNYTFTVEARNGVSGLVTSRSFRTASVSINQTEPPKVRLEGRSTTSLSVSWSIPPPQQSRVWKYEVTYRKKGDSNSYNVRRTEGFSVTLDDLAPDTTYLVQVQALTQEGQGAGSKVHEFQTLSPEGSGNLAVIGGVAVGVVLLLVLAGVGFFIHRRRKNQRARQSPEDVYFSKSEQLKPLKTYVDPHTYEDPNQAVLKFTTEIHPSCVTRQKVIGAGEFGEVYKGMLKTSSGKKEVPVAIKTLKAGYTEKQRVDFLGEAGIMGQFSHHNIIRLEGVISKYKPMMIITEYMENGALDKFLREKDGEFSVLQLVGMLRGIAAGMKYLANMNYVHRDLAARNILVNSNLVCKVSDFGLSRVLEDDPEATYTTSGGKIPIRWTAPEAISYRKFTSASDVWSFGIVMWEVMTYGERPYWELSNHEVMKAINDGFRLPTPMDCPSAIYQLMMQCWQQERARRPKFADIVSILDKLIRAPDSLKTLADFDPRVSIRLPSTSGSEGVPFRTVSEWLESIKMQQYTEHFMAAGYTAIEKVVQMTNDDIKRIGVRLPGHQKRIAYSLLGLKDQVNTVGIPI
Receptor-type tyrosine-protein kinase FLT3, sequence (P36888 whole entry): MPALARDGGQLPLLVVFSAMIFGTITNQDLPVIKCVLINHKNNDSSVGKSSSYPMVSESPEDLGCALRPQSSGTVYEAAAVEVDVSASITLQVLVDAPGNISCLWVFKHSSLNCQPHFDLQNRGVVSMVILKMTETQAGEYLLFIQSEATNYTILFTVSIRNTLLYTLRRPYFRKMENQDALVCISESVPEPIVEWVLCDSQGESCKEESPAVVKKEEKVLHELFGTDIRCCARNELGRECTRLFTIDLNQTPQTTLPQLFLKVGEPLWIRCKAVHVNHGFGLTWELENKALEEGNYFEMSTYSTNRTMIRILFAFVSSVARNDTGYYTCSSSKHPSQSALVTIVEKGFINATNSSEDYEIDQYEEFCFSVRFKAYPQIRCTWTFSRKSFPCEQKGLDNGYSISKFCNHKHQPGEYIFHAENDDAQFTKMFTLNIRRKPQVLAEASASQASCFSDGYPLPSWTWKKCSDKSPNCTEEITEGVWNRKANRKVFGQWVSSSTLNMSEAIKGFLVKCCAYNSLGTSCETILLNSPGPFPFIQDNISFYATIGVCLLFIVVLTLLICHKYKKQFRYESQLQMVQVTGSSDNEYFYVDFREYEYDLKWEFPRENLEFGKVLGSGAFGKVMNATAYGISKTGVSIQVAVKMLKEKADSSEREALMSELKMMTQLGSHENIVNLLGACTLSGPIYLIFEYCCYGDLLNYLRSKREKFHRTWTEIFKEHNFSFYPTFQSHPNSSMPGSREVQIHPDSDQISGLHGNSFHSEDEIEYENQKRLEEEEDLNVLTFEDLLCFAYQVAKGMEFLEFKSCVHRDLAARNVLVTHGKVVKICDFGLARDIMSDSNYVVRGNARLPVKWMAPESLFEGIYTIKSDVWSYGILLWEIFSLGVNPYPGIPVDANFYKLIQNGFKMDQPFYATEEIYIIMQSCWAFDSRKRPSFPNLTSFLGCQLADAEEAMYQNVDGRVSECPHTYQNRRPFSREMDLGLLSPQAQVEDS
Dual specificity tyrosine-phosphorylation-regulated kinase 2, sequence (Q92630 whole entry): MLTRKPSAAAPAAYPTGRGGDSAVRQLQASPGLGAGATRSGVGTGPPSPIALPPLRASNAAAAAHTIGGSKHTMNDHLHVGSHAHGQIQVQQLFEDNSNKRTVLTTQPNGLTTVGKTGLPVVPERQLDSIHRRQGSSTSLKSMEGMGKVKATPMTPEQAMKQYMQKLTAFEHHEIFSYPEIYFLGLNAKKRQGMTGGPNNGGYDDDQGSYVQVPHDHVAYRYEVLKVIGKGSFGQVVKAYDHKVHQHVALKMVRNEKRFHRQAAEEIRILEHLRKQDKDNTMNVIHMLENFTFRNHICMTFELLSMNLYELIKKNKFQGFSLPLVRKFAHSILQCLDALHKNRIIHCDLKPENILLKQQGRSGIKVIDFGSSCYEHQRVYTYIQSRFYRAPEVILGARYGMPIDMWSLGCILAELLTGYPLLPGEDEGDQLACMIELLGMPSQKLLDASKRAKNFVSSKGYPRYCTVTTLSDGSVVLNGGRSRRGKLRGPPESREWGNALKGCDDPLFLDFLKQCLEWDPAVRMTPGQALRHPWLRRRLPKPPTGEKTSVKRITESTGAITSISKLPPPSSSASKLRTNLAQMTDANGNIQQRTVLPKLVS
Dual specificity mitogen-activated protein kinase kinase 6, sequence (P52564 whole entry): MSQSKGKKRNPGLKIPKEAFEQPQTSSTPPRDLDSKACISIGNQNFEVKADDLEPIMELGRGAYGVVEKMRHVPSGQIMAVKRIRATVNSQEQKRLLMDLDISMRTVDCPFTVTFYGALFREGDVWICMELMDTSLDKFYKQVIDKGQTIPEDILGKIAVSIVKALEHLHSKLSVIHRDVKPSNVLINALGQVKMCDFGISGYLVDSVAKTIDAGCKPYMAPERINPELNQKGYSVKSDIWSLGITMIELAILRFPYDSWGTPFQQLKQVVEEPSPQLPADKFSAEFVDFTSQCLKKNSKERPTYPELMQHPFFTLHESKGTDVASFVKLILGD

IC50 [5]: > 10 µM
IC50 [6]: > 10 µM
IC50 [8]: > 10 µM
IC50 [9]: > 10 µM
IC50 [10]: > 10 µM
IC50 [11]: > 10 µM
IC50 [12]: > 10 µM
IC50 [14]: > 10 µM
IC50 [17]: > 10 µM
IC50 [18]: > 10 µM
IC50 [19]: > 10 µM
IC50 [20]: > 10 µM
IC50 [21]: > 10 µM
IC50 [22]: > 10 µM
IC50 [27]: > 10 µM
IC50 [30]: > 10 µM
IC50 [31]: > 10 µM
IC50 [32]: > 10 µM
SMILES: O=C(c1ccc(F)c(F)c1Nc1ccc(I)cc1F)N1CC(O)([C@@H]2CCCCN2)C1 [COBIMETINIB]
Activity [1]: Tde
Activity [2]: Active
inhibition in vivo at 5 mg/kg [3]: 21%
Activity [4]: inactive
Activity [7]: Active
inhibition in vivo at 5 mg/kg [13]: 106%
inhibition in vivo at 10 mg/kg [15]: 122%
Activity [16]: Active
inhibition in vivo at 5 mg/kg [23]: 73%
inhibition [24]: Active
Activity [25]: Active
inhibition in vivo at 5 mg/kg [26]: 69.5%
inhibition in vivo at 5 mg/kg [28]: -137%
inhibition in vivo at 2.5 mg/kg [29]: 34%

Source: ChEMBL document CHEMBL5678805, “Intermittent administration of MEK inhibitor GDC-0973 plus PI3K inhibitor GDC-0941 triggers robust apoptosis and tumor growth inhibition” (Cancer Res, 2012)
